The whole screen tested about 11,000 compounds, of which about 510 (4.6%) were called active. Shown is part of a subset that was picked to be rich in actives. Unmarked numbers belong to inactive results.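 The calls were made as follows: active = inhibition of at least 40% at 10 µM in either of the two replicates; inactive = the rest.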
system: intestinal alkaline phosphatase [Mus musculus]; test: inhibitors of mouse IAP, confirmation, biochemical, luminescence, single concentration (AID 434971); conditions: purified mouse IAP, CDP-Star luminescence, 30 min; at 10 µM; active compounds read high;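 also: plate controls were DMSO wells with enzyme for no effect and buffer wells lacking enzyme for full effect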
In short: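 System: mouse IAP enzyme; Medium: DEA buffer, ZnCl2, MgCl2; Probe or stimulus: CDP-Star; Doses: compound in DMSO; Incubation: 30 min, room temperature; Signal: luminescence from CDP-Star dephosphorylation; Control set: enzyme-free wells as negative control.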

Structure (SMILES)	inhibition
OCCCN1c2ccccc2Nc2nnc(-c3ccccc3)cc21	-208%
c1ccc(CSc2nnc(-c3ccco3)c(-c3ccco3)n2)cc1	69% (active)
O=C(Nc1cccc(F)c1)NC1CCCCCCC1	-142%
Cc1ccc(Cc2cnc(N)s2)o1	58.5% (active)
COc1cccc(/C=N\NC(=O)C2=NNC(=O)C2C)c1O (stereo not given)	60.2% (active)
COc1ccc(OC)c(Nc2nc(-c3ccc(O)c(O)c3)cs2)c1	74.3% (active)
c1ccc(-c2cc3c(NCC4COc5ccccc5O4)ncnc3s2)cc1 (stereo not given)	-97.1%
C#CCOCCOCCOCCNc1nc(N2CCN(C(=O)CCCCCCCCCCNC(=O)Cn3cc(CCCCCN)nn3)CC2)nc(N2CCN(C(=O)CCCCCCCCCCNC(=O)[C@H](CO)n3cc(CCCSC)nn3)CC2)n1	-153%
COC(=O)c1ccc(NC(=O)Nc2ccc(C)cc2)cc1	-115%
COc1cc(C(=O)Nn2c(O)c(C3=c4ccccc4=NC3=O)sc2=S)ccc1O	93.1% (active)
CCN(c1ccccc1)S(=O)(=O)c1ccc2[nH]c(=O)[nH]c2c1	73.4% (active)
COc1cc(/C=N\Nc2nc(-c3cccs3)c(NC(C)=O)s2)ccc1O	47% (active)
Cc1ccc(C)c(CN2CCC(CNC(=O)Nc3ccc(C)c(F)c3)CC2)c1	-116%
Nc1ccc2nc3c(=O)[nH]c(=S)[nH]c3nc2c1	78.3% (active)
O=C(CCCN1C(=O)/C(=C\c2ccco2)SC1=S)Nc1cccc2ccccc12	49.1% (active)
Oc1ccc(CNc2ccccc2O)cc1	41.2% (active)
CC(C)S(=O)(=O)c1csc(NC(=O)Nc2ccc(Cl)cc2)c1Cl	-116%
O=C(Nc1nc(-c2ccco2)c(-c2ccco2)s1)c1ccco1	74.3% (active)

Structure (SMILES)	inhibition
COc1ccc(CN2CCC(n3nccc3NC(=O)CCCc3ccccc3)CC2)cc1C	-140%
COc1ccccc1-n1c(-c2cc(-c3ccco3)[nH]n2)n[nH]c1=S	68.7% (active)
Cc1cc(NC(=O)Nc2ccc(Cl)cc2)n(-c2ccccc2)n1	-107%
O=c1ccc2c(-c3ccccc3S(=O)(=O)O)c3ccc(O)c(O)c3oc-2c1O	79.7% (active)
Clc1ccccc1CSc1nnc(-c2ccco2)c(-c2ccco2)n1	71.8% (active)
O=C(Nc1cccc(-c2cccc(Cl)c2)c1)C1CCN(C2CCC2)CC1	-294%
NS(=O)(=O)c1ccc(-c2ccc(/C=C3\SC(=O)NC3=O)o2)cc1	68.1% (active)
CCc1ccc(NC(=O)NC(C)c2ccc3c(c2)OCO3)cc1 (stereo not given)	-166%
COc1ccc(NC(=O)NC2CC3CCCC(C2)N3Cc2ccccc2)cc1 (stereo not given)	-171%
CCn1cc(CN2CCC(C(=O)Nc3cccc(-c4cccc(Cl)c4)c3)CC2)cn1	-329%
Oc1cc(O)c2c(c1)OC(c1ccc(O)c(O)c1)C(O)C2 (stereo not given)	84.5% (active)
Cc1cccc(CN2CCC(CNC(=O)Nc3ccc(F)c(Cl)c3)CC2)c1	-115%
Cc1cc(C)cc(NC(=O)NC2CCCCCCC2)c1	-237%
O=C(CCCN1C(=O)/C(=C/c2ccco2)SC1=S)Nc1ccccc1	49.1% (active)
O=c1[nH]c(=S)[nH]c2[nH]c(=S)[nH]c12	81.9% (active)
CCn1cc(CN2CCC(C(=O)Nc3cccc(-c4cccc(Cl)c4)c3)CC2)c(C)n1	-396%
O=[N+]([O-])c1cc(Cl)cc(/C=N/NC(=S)Nc2cc(S(=O)(=O)N3CCOCC3)ccc2Cl)c1O	40.3% (active)

— PubChem BioAssay AID434971 (Sanford-Burnham Center for Chemical Genomics, 2010)
